From ChEMBL document CHEMBL4376888, “Discovery of Potent, Selective, and Direct Acid Sphingomyelinase Inhibitors with Antidepressant Activity” (J Med Chem, 2020)
Active and inactive are the calls of the source. The calls are words filed in the database; no cut-off is given here.

Columns and labels:
Rattus norvegicus [1] = test: Antidepressant activity in ip dosed Sprague-Dawley rat model of reserpine-induced depression assessed as increase in sugar consumption treated twice daily for 2 weeks measured after 2 days of […] followed by 20 hrs water depletion and fasting by sugar water preference test; type: functional, organism-based
Method in brief: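 Reserpine model (4 mg/Kg ip daily) in female SD rats, treated ip twice daily for two weeks in DMSO/Tween 80/glucose vehicle. Drinking water replaced with 10% sucrose for 48 h, then food and water withheld for 20 h. Rats then given 10% sucrose and intake volume measured. n=8, mean ± SD.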

[2] = molecular target: T1, Sphingomyelin phosphodiesterase (Homo sapiens, UniProt P17405); test: Inhibition of human Huh7 cell derived acid sphingomyelinase using NBD-sphingomyelin as substrate after 30 mins by fluorescence based assay
T1 sequence (P17405 whole entry): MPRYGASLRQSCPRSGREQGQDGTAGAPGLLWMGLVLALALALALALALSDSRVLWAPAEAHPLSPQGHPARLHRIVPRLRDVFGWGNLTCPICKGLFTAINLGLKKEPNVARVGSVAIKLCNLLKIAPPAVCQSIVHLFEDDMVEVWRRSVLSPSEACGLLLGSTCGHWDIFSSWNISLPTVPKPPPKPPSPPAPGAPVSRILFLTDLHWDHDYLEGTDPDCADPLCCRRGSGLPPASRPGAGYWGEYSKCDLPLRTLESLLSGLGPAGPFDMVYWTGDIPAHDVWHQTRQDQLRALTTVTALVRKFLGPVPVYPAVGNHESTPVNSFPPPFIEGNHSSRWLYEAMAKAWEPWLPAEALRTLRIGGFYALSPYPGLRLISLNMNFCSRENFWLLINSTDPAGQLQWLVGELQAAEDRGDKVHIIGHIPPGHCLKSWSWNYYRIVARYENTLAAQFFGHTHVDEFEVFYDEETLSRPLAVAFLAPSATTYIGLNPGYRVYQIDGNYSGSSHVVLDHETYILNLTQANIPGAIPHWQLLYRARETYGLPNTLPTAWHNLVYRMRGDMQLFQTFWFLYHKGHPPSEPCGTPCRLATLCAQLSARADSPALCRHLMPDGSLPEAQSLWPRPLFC
Method in brief: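 Cultured cells were lysed in 25 mM Tris-HCl pH 7.4, 5 mM EDTA, sonicated and cleared at 300 g. 400 μg protein incubated with NBD-sphingomyelin in 100 mM sodium acetate pH 4.7, 1% Triton X-100, 40 mM CaCl2, 100 μM ZnCl2. Inhibitors added in DMSO, 37 °C, 30 min. Stopped with chloroform/methanol 2:1; NBD-ceramide fluorescence after TLC.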

[3] = Drug concentration in Sprague-Dawley rat plasma at 48 mg/kg, ip after 4 hrs by LC-MS/MS analysis; type: ADME, organism-based
Method in brief: (§1)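 Nine female SD rats, three per time point, single ip dose of 48 mg/Kg. At 0.5, 2 and 4 h rats were anesthetized with CO2. Heart blood was taken into EDTA-K2 and centrifuged 1500 g, 10 min, for plasma. Brain was weighed and homogenized 1:5 in 20% methanol-water. LC-MS/MS on a C18 column. Mean of 3.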

[4] = Ratio of drug uptake in Sprague-Dawley rat brain to plasma at 48 mg/kg, ip after 30 mins by LC-MS/MS analysis; type: ADME, organism-based; settings: read-out: BPR; method in brief: as §1
Rattus norvegicus [5] = test: In vivo inhibition of acid sphingomyelinase in Sprague-Dawley rat model of reserpine-induced depression assessed as reduction in enzyme activity in cerebral cortex at 24 mg/kg, ip administered twice daily for 2 weeks measured post-last dose by NBD-sphingomyelin substrate-based fluorescence assay (reference value: 53%); set-up: scale not given: the % may be the effect or the level left
Rattus norvegicus [6] = test: Antidepressant activity in Sprague-Dawley rat model of reserpine-induced depression assessed as increase in times passing the grid at 6 to 24 mg/kg, ip administered twice daily for 2 weeks measured for 5 mins by open field test; type: functional, organism-based
Method in brief: (§2)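 Female SD rats (6-8 weeks, 200 g) given reserpine 4 mg/Kg ip daily to induce depression; test agent in 5% DMSO, 2% Tween 80, 5% glucose, ip twice daily for two weeks. Open field: 100×100 cm box, 25 squares, walls about 42 cm, tested 7:30–12:00. Rat placed in central square; centre time, grid crossings, rearing and grooming recorded over 5 min. n=8, mean ± SD.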

[7] = Ratio of drug uptake in Sprague-Dawley rat brain to plasma at 48 mg/kg, ip after 4 hrs by LC-MS/MS analysis; type: ADME, organism-based; settings: read-out: BPR; method in brief: as §1
Rattus norvegicus [8] = test: Antidepressant activity in Sprague-Dawley rat model of reserpine-induced depression assessed as increase in frequency of upright at 6 to 24 mg/kg, ip administered twice daily for 2 weeks measured for 5 mins by open field test; type: functional, organism-based; method in brief: as §2
[9] = Drug concentration in Sprague-Dawley rat plasma at 48 mg/kg, ip after 0.5 hrs by LC-MS/MS analysis; type: ADME, organism-based; method in brief: as §1

IC50 [2]: 320 nM
concentration at 4 h [3]: 144 ng/mL
Kp at 0.5 h [4]: 2.94
Kp at 4 h [7]: 9.55
concentration at 0.5 h [9]: 709 ng/mL
SMILES: O=C(NO)c1cc(OCc2ccc(-c3ccc(Cl)cc3)cc2)no1
Activity (Rattus norvegicus [1]): Dose-dependent effect
Activity (Rattus norvegicus [5]): 27%
Activity (Rattus norvegicus [6]): Active
Activity (Rattus norvegicus [8]): Active
